Calls of active or inactive are those of the source. The calls are words filed in the database; no cut-off is given here.
What was measured:
[1] = test system: Human coronavirus 229E; experiment: Antiviral activity against Human coronavirus 229E infected in HEL cells assessed as reduction in viral cytopathic effect; format: functional, organism-based
Summary of the method: (§1)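 Confluent cell monolayers were infected with 100 CCID50 of virus (1 CCID50 is the dose infecting 50% of cultures) with test compound at varying concentrations (100, 20, … μM). CPE was scored once it was complete in untreated infected controls.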

[2] = test system: Influenza A virus H3N2; experiment: Antiviral activity against Influenza A virus H3N2 infected in MDCK cells assessed as reduction in viral cytopathic effect; format: functional, organism-based
Summary of the method: (§2)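 Nearly confluent MDCK cultures were infected with 100 CCID50 of virus with compound at varying concentrations (100, 20, … μM). CPE was scored when complete in untreated infected controls.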

[3] = test system: Vesicular stomatitis virus; experiment: Antiviral activity against Vesicular stomatitis virus infected in human HeLa cells assessed as reduction in viral cytopathic effect; format: functional, organism-based; summary of the method: as §1
[4] = test system: HEL; experiment: Cytostatic activity against HEL cells after 3 days by Coulter counting method; format: cell-based; details: human, 72 h
Summary of the method: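 HEL cells were seeded at 5 × 10^3 cells/well and grown for 24 h, then given medium with graded compound concentrations. After 3 days at 37 °C, cells were counted with a Coulter counter.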

[5] = test system: Influenza B virus; experiment: Antiviral activity against Influenza B virus infected in MDCK cells assessed as reduction in viral cytopathic effect; format: functional, organism-based; summary of the method: as §2
[6] = Selectivity index, ratio of CC50 for HEL cells to EC50 for Varicella zoster virus Oka infected in HEL cells; format: toxicity, cell-based; details: human, read-out: Ratio CC50/EC50
Summary of the method: (§3)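 SI is CC50 divided by EC50. CC50 comes from the 3-day HEL Coulter-counter growth assay. EC50 comes from the VZV plaque-reduction assay (20 PFU inoculum).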

[7] = test system: Sindbis virus; experiment: Antiviral activity against Sindbis virus infected in African green monkey Vero cells assessed as reduction in viral cytopathic effect; format: functional, organism-based; summary of the method: as §1
[8] = test system: Respiratory syncytial virus; experiment: Antiviral activity against Respiratory syncytial virus infected in human HeLa cells assessed as reduction in viral cytopathic effect; format: functional, organism-based; summary of the method: as §1
[9] = test system: Human alphaherpesvirus 2; experiment: Antiviral activity against Human simplex virus 2 G infected in HEL cells assessed as reduction in viral cytopathic effect; format: functional, organism-based; details: Human alphaherpesvirus 2, strain G; summary of the method: as §1
[10] = test system: Human alphaherpesvirus 1; experiment: Antiviral activity against thymidine kinase deficient acyclovir-resistant Human simplex virus 1 KOS infected in HEL cells assessed as reduction in viral cytopathic effect; format: functional, organism-based; details: Human alphaherpesvirus 1, KOS; summary of the method: as §1
[11] = test system: Human alphaherpesvirus 3; experiment: Antiviral activity against Varicella zoster virus Oka infected in HEL cells assessed as reduction in viral plaque formation; format: functional, organism-based; details: Human alphaherpesvirus 3, strain Oka vaccine
Summary of the method: (§4)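 Confluent cultures were inoculated with 20 PFU of virus with compound at varying concentrations (100, 20, … μM). Plaques were counted once plaque formation was complete in untreated infected controls.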

[12] = test system: Human alphaherpesvirus 1; experiment: Antiviral activity against Human simplex virus 1 KOS infected in HEL cells assessed as reduction in viral cytopathic effect; format: functional, organism-based; details: Human alphaherpesvirus 1, KOS; summary of the method: as §1
[13] = test system: Human alphaherpesvirus 3; experiment: Antiviral activity against thymidine kinase deficient Varicella zoster virus 07/1 infected in HEL cells assessed as reduction in viral plaque formation; format: functional, organism-based; details: Human alphaherpesvirus 3, 07/1, HEL; summary of the method: as §4
[14] = test system: Coxsackievirus B4; experiment: Antiviral activity against Human coxsackievirus B4 infected in human HeLa cells assessed as reduction in viral cytopathic effect; format: functional, organism-based; summary of the method: as §1
[15] = test system: Coxsackievirus B4; experiment: Antiviral activity against Coxsackievirus B4 infected in African green monkey Vero cells assessed as reduction in viral cytopathic effect; format: functional, organism-based; summary of the method: as §1
[16] = test system: Human immunodeficiency virus 1; experiment: Antiviral activity against Human immunodeficiency virus 1 LAV1 infected in primary human PBM cells after 6 days by reverse transcriptase activity-based assay; format: functional, organism-based
[17] = Cytotoxicity against HEL cells assessed as alteration of cell morphology by microscopic method; format: cell-based; details: human
Summary of the method: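 MCC is the lowest compound concentration giving a microscopically visible alteration of cell morphology.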

[18] = test system: Vaccinia virus; experiment: Antiviral activity against Vaccinia virus infected in HEL cells assessed as reduction in viral cytopathic effect; format: functional, organism-based; details: Orthopoxvirus vaccinia; summary of the method: as §1
[19] = test system: Human betaherpesvirus 5; experiment: Antiviral activity against Human cytomegalovirus AD169 infected in HEL cells assessed as reduction in viral cytopathic effect; format: functional, organism-based; details: Human betaherpesvirus 5, AD169, HEL; summary of the method: as §1
[20] = test system: Human respirovirus 3; experiment: Antiviral activity against Human parainfluenza virus 3 infected in African green monkey Vero cells assessed as reduction in viral cytopathic effect; format: functional, organism-based; summary of the method: as §1
[21] = Selectivity index, ratio of CC50 for HEL cells to EC50 for thymidine kinase deficient Varicella zoster virus 07/1 infected in HEL cells; format: toxicity, cell-based; details: human, read-out: Ratio CC50/EC50; summary of the method: as §3
[22] = test system: Mammalian orthoreovirus 1; experiment: Antiviral activity against Reovirus-1 infected in African green monkey Vero cells assessed as reduction in viral cytopathic effect; format: functional, organism-based; summary of the method: as §1
[23] = test system: Influenza A virus; experiment: Antiviral activity against Influenza A virus (H1N1) infected in MDCK cells assessed as reduction in viral cytopathic effect; format: functional, organism-based; summary of the method: as §2
[24] = test system: Human betaherpesvirus 5; experiment: Antiviral activity against Human cytomegalovirus Davis infected in HEL cells assessed as reduction in viral cytopathic effect; format: functional, organism-based; details: Human betaherpesvirus 5, Davis; summary of the method: as §1

Row | Compound | EC50 [1] [µM] | Activity [2] | Activity [3] | Activity [5] | Activity [7] | Activity [8] | EC50 [9] [µM] | EC50 [10] [µM] | EC50 [11] [µM] | EC50 [12] [µM] | EC50 [13] [nM] | Activity [14] | Activity [15] | Activity [16] | MCC [17] [µM] | EC50 [19] [µM] | Activity [20] | Activity [22] | Activity [23] | EC50 [24] [µM] | also measured
1 | Cc1cn(C/C=C/C[P@](=O)(N[C@@H](C)C(=O)OCc2ccccc2)Oc2ccccc2)c(=O)[nH]c1=O | 24.6 | inactive | inactive | inactive | inactive | inactive | 5.3 | 3.2 | 0.39 | 9.6 | 330 | inactive | inactive | inactive | > 100 | 29.9 | inactive | inactive | inactive | 44.7 | CC50 [4]: ≥ 83 µM; selectivity ratio [6]: ≥ 213; EC50 [18]: > 100 µM; selectivity ratio [21]: ≥ 252
2 | Cc1cn(C/C=C/C[P@@](=O)(N[C@@H](C)C(=O)OCc2ccccc2)Oc2ccccc2)c(=O)[nH]c1=O | 60 | inactive | inactive | inactive | inactive | inactive | 2.9 | 4.1 | 0.59 | 11.5 | 390 | inactive | inactive | inactive | > 100 | 34.2 | inactive | inactive | inactive | 52.5 | CC50 [4]: 55 µM; selectivity ratio [6]: 93; selectivity ratio [21]: 141
3 | COC(=O)[C@H](C)NP(=O)(C/C=C/Cn1cc(C)c(=O)[nH]c1=O)Oc1ccccc1 (some centres not stated) | > 100 | inactive | inactive | inactive | inactive | inactive | 31 | 23.5 | 8.13 | 59 | 1820 | inactive | inactive | inactive | > 100 | ≥ 72 | inactive | inactive | inactive | ≥ 70 | CC50 [4]: > 100 µM; selectivity ratio [6]: > 12; EC50 [18]: > 100 µM; selectivity ratio [21]: > 55
4 | C[C@H](NP(=O)(C/C=C/Cn1cc(Cl)c(=O)[nH]c1=O)Oc1ccccc1)C(=O)OCc1ccccc1 (some centres not stated) | 8.9 | inactive | inactive | inactive | inactive | inactive | 40 | 24 | 44.7 | 43 | 20000 | inactive | inactive | inactive | ≥ 100 | > 20 | inactive | inactive | inactive | > 20 | EC50 [18]: > 100 µM
5 | Cc1cn(C/C=C/CP(=O)(N[C@@H](C)C(=O)OC(C)C)Oc2ccccc2)c(=O)[nH]c1=O (some centres not stated) | > 100 | inactive | inactive | inactive | inactive | inactive | > 100 | > 100 | 4.59 | > 100 | 1030 | inactive | inactive | inactive | > 100 | 25.9 | inactive | inactive | inactive | 13.5 | CC50 [4]: > 100 µM; selectivity ratio [6]: > 22; EC50 [18]: > 100 µM; selectivity ratio [21]: > 97
6 | C[C@H](NP(=O)(C/C=C/Cn1cc(F)c(=O)[nH]c1=O)Oc1ccccc1)C(=O)OCc1ccccc1 (some centres not stated) | 45 | inactive | inactive | inactive | inactive | inactive | > 100 | 79 | > 100 | > 100 | > 100000 | inactive | inactive | inactive | ≥ 100 | > 20 | inactive | inactive | inactive | > 20 | EC50 [18]: > 100 µM

Source: ChEMBL document CHEMBL4196014, “Highly convergent synthesis and antiviral activity of (E)-but-2-enyl nucleoside phosphonoamidates” (Eur J Med Chem, 2018)
